According to ChEMBL document CHEMBL4689842, “EUbOPEN Chemogenomics Library wave 1” (2021):

Test system: HEK-293T
Experiment: Multiplex assay against HEK293T;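 for Population Tubulin-Different-Phenotype (%): share of the cells with healthy nuclei that show this phenotype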
Type: toxicity, cell-based
Settings: human
In short: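 Compound was added to live cells that had been stained at seeding with Hoechst33342, BioTracker Green Microtubule Cytoskeleton Dye, MitoTracker Red and Annexin V Alexa Fluor 680, and imaging followed on a CQ1 microscope at 37°C and 5% CO2. CellPathfinder machine-learning gating divided cells into Hoechst high-intensity objects or normal cells, normal cells into healthy, pyknosed or fragmented nuclei, and pyknosed cells into mitotic or apoptotic. Tubulin, mitochondrial-mass and membrane-permeability phenotypes are per cents of healthy-nucleus cells.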

[1] = 12 h, 1 µM, compound concentration 1 uM, replicate 1
[2] = 12 h, 1 µM, compound concentration 1 uM, replicate 2
[3] = 12 h, 10 µM, compound concentration 10 uM, replicate 1
[4] = 12 h, 10 µM, compound concentration 10 uM, replicate 2
[5] = 24 h, 1 µM, compound concentration 1 uM, replicate 1
[6] = 24 h, 1 µM, compound concentration 1 uM, replicate 2
[7] = 24 h, 10 µM, compound concentration 10 uM, replicate 1
[8] = 24 h, 10 µM, compound concentration 10 uM, replicate 2
[9] = 48 h, 1 µM, compound concentration 1 uM, replicate 1
[10] = 48 h, 1 µM, compound concentration 1 uM, replicate 2
[11] = 48 h, 10 µM, compound concentration 10 uM, replicate 1
[12] = 48 h, 10 µM, compound concentration 10 uM, replicate 2

## CN1CCCC(n2nc(Cc3ccc(Cl)cc3)c3ccccc3c2=O)CC1.Cl (stereo not given) [AZELASTINE HYDROCHLORIDE]
[1]
  Population Apoptotic (%): 50%
  Population Fragmented Nuclei (%): 8%
  Population Healthy Nuclei (%): 42%
  Population Hoechst High Intensity Objects (%): 9%
  Population Membrane Permeable-Phenotype (%): 3%
  Population Mitochondria Different-Phenotype (%): 94%
  Population Mitotic Cells (%): 49%
  Population Normal (%): 90%
  Population Pyknosed Nuclei (%): 50%
  Population Tubulin-Different-Phenotype (%): 84%
  Total Cell Count: 333
[2]
  Population Apoptotic (%): 40%
  Population Fragmented Nuclei (%): 6%
  Population Healthy Nuclei (%): 24%
  Population Hoechst High Intensity Objects (%): 5%
  Population Membrane Permeable-Phenotype (%): 4%
  Population Mitochondria Different-Phenotype (%): 61%
  Population Mitotic Cells (%): 59%
  Population Normal (%): 94%
  Population Pyknosed Nuclei (%): 69%
  Population Tubulin-Different-Phenotype (%): 68%
  Total Cell Count: 190
[3]
  Population Apoptotic (%): 82%
  Population Fragmented Nuclei (%): 11%
  Population Healthy Nuclei (%): 16%
  Population Hoechst High Intensity Objects (%): 19%
  Population Membrane Permeable-Phenotype (%): 2%
  Population Mitochondria Different-Phenotype (%): 100%
  Population Mitotic Cells (%): 17%
  Population Normal (%): 80%
  Population Pyknosed Nuclei (%): 72%
  Population Tubulin-Different-Phenotype (%): 78%
  Total Cell Count: 289
[4]
  Population Apoptotic (%): 89%
  Population Fragmented Nuclei (%): 5%
  Population Healthy Nuclei (%): 23%
  Population Hoechst High Intensity Objects (%): 4%
  Population Membrane Permeable-Phenotype (%): 3%
  Population Mitochondria Different-Phenotype (%): 98%
  Population Mitotic Cells (%): 10%
  Population Normal (%): 95%
  Population Pyknosed Nuclei (%): 70%
  Population Tubulin-Different-Phenotype (%): 56%
  Total Cell Count: 231
[5]
  Population Apoptotic (%): 56%
  Population Fragmented Nuclei (%): 8%
  Population Healthy Nuclei (%): 37%
  Population Hoechst High Intensity Objects (%): 11%
  Population Membrane Permeable-Phenotype (%): 3%
  Population Mitochondria Different-Phenotype (%): 92%
  Population Mitotic Cells (%): 43%
  Population Normal (%): 88%
  Population Pyknosed Nuclei (%): 54%
  Population Tubulin-Different-Phenotype (%): 83%
  Total Cell Count: 353
[6]
  Population Apoptotic (%): 50%
  Population Fragmented Nuclei (%): 7%
  Population Healthy Nuclei (%): 49%
  Population Hoechst High Intensity Objects (%): 4%
  Population Membrane Permeable-Phenotype (%): 5%
  Population Mitochondria Different-Phenotype (%): 66%
  Population Mitotic Cells (%): 50%
  Population Normal (%): 95%
  Population Pyknosed Nuclei (%): 43%
  Population Tubulin-Different-Phenotype (%): 74%
  Total Cell Count: 223
[7]
  Population Apoptotic (%): 82%
  Population Fragmented Nuclei (%): 13%
  Population Healthy Nuclei (%): 13%
  Population Hoechst High Intensity Objects (%): 19%
  Population Membrane Permeable-Phenotype (%): 0%
  Population Mitotic Cells (%): 17%
  Population Normal (%): 80%
  Population Pyknosed Nuclei (%): 72%
  Population Tubulin-Different-Phenotype (%): 59%
  Total Cell Count: 289
[8]
  Population Apoptotic (%): 93%
  Population Fragmented Nuclei (%): 8%
  Population Healthy Nuclei (%): 33%
  Population Hoechst High Intensity Objects (%): 7%
  Population Membrane Permeable-Phenotype (%): 4%
  Population Mitochondria Different-Phenotype (%): 100%
  Population Mitotic Cells (%): 6%
  Population Normal (%): 92%
  Population Pyknosed Nuclei (%): 58%
  Population Tubulin-Different-Phenotype (%): 38%
  Total Cell Count: 230
[9]
  Population Apoptotic (%): 49%
  Population Fragmented Nuclei (%): 14%
  Population Healthy Nuclei (%): 42%
  Population Hoechst High Intensity Objects (%): 14%
  Population Membrane Permeable-Phenotype (%): 3%
  Population Mitochondria Different-Phenotype (%): 72%
  Population Mitotic Cells (%): 50%
  Population Normal (%): 85%
  Population Pyknosed Nuclei (%): 42%
  Population Tubulin-Different-Phenotype (%): 70%
  Total Cell Count: 404
[10]
  Population Apoptotic (%): 47%
  Population Fragmented Nuclei (%): 7%
  Population Healthy Nuclei (%): 65%
  Population Hoechst High Intensity Objects (%): 5%
  Population Membrane Permeable-Phenotype (%): 6%
  Population Mitochondria Different-Phenotype (%): 48%
  Population Mitotic Cells (%): 52%
  Population Normal (%): 94%
  Population Pyknosed Nuclei (%): 26%
  Population Tubulin-Different-Phenotype (%): 71%
  Total Cell Count: 324
[11]
  Population Apoptotic (%): 79%
  Population Fragmented Nuclei (%): 20%
  Population Healthy Nuclei (%): 6%
  Population Hoechst High Intensity Objects (%): 27%
  Population Membrane Permeable-Phenotype (%): 0%
  Population Mitochondria Different-Phenotype (%): 100%
  Population Mitotic Cells (%): 20%
  Population Normal (%): 72%
  Population Pyknosed Nuclei (%): 73%
  Population Tubulin-Different-Phenotype (%): 38%
  Total Cell Count: 297
[12]
  Population Apoptotic (%): 89%
  Population Fragmented Nuclei (%): 8%
  Population Healthy Nuclei (%): 57%
  Population Hoechst High Intensity Objects (%): 18%
  Population Mitochondria Different-Phenotype (%): 99%
  Population Mitotic Cells (%): 10%
  Population Normal (%): 81%
  Population Pyknosed Nuclei (%): 34%
  Population Tubulin-Different-Phenotype (%): 15%
  Total Cell Count: 231
